Laboratory results: article PMC3625064 (Molecular cell, 2012)
Changes are numbered by the printed parent chain. In names and notes the source's numbering stands. No end group written: not given here.

Legend:
LSD2 [1] = target: T1, LSD2 (Homo sapiens, UniProt Q8NB78); assay: nucleosome demethylation assay, stimulation; type: biochemical
T1 sequence (Q8NB78 1-822): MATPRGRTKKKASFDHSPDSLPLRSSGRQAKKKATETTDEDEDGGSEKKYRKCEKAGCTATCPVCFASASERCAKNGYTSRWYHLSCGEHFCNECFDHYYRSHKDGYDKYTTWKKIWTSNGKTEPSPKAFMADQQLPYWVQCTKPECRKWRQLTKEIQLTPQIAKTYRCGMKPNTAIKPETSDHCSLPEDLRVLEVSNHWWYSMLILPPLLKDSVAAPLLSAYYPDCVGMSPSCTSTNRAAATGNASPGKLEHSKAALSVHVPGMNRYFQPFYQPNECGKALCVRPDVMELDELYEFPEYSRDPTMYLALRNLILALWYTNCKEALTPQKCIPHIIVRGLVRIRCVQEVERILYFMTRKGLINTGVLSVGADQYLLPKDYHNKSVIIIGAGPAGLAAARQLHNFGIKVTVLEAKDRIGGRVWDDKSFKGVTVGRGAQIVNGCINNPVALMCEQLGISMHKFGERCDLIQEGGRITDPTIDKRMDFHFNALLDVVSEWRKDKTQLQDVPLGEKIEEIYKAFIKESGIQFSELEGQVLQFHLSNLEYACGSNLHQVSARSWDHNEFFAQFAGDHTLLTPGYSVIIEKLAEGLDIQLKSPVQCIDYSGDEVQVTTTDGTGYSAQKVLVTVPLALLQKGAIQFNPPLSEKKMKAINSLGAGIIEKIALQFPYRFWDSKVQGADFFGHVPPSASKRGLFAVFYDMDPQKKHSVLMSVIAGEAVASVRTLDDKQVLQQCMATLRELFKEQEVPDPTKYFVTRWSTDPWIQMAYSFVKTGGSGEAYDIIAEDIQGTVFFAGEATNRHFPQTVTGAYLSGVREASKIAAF

LSD2 [2] = target: T1, LSD2; assay: H3K4me2 peptide; type: biochemical; conditions: 50 μM H3K4me2 peptide (1–21), 50 mM Tris-HCl pH 8.5, 50 mM KCl, 5 mM MgCl2, 5% glycerol, 37°C, 30 min; MALDI-TOF MS
Procedure, shortened: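 Purified LSD2, full-length or truncated (residues 51–822), incubated with NPAC-derived peptides or proteins and 50 μM H3K4me2 peptide (residues 1–21, >95% pure by HPLC and MS) in 50 mM Tris-HCl pH 8.5, 50 mM KCl, 5 mM MgCl2, 5% glycerol, 37°C, 30 min. Products desalted on C18 tips; MALDI-TOF MS at constant laser intensity across samples.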

[3] = target: T2, LSD2 used for isothermal titration calorimetry (human, UniProt Q8NB78 1-822); assay: ITC
T2 sequence (looked up): T1 sequence (Q8NB78 1-822)

[4] = target: T3, LSD2 (residues 51–822), as crystallised with NPAC (human, UniProt Q8NB78 51-822); assay: crystal structure
T3 sequence: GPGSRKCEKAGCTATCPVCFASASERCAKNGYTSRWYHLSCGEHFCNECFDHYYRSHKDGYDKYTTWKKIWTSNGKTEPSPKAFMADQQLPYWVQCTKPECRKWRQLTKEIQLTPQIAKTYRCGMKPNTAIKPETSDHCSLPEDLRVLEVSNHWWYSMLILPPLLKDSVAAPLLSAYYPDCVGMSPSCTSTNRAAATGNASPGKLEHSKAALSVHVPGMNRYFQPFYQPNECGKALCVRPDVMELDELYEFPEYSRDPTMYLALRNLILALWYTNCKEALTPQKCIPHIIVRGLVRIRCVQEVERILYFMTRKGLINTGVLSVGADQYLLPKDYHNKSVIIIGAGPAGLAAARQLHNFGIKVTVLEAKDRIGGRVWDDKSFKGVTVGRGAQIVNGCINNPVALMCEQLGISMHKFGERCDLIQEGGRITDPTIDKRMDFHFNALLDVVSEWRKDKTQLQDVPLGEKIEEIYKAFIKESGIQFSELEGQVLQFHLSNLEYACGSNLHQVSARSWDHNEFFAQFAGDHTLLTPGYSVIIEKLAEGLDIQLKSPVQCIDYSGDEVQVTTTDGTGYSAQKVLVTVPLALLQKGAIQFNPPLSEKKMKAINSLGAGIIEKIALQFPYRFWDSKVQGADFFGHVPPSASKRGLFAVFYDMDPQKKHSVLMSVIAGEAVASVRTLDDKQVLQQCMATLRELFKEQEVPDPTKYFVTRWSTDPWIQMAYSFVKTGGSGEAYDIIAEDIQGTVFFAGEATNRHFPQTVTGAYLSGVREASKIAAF

LSD1 = assay: nucleosome demethylation by LSD1, stimulation by NPAC; type: biochemical, human; conditions: nucleosomes; Figure S1B
LSD2 [5] = target: T1, LSD2; assay: shorter H3K4me2 peptide; type: biochemical; conditions: H3K4me2 peptide (residues 1–15) as substrate; Figures S6A and S6B
Procedure, shortened: (§1)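 Purified LSD2 (full-length or residues 51–822) was incubated with NPAC-derived peptides or proteins and an H3K4me2 peptide substrate. Products were desalted on C18 tips and analysed by MALDI-TOF MS at constant laser intensity for me1/me2 masses.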

nucleosomal H3K4me2 = assay: nucleosome demethylation assay, demethylase activity toward nucleosomal H3K4me2; type: biochemical; conditions: recombinant NPAC, or NPAC complex purified from HeLa cells via TAP; immunoblot
Procedure, shortened: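 Nucleosomes purified from HeLa cells were incubated with tandem-affinity-purified NPAC or LSD2 complexes from HeLa cells, with or without added recombinant NPAC. H3K4 demethylation was assessed by SDS-PAGE and immunoblot with methylation-specific histone H3 antibodies.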

[6] = system: LSD2 histone demethylation in U2OS cells; assay: immunofluorescence of histone marks in U2OS cells coexpressing LSD2 and NPAC; type: cell-based; conditions: coexpression of NPAC and LSD2; Figure S1D and data not shown
Procedure, shortened: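 U2OS cells were transiently transfected with GFP-LSD2 alone or together with NPAC. Histone methylation marks were then detected by immunofluorescence with DAPI as DNA counterstain. Cells expressing similar levels of GFP-LSD2 were compared.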

LSD2 [7] = target: T1, LSD2; assay: GST pull-down of His-LSD2; type: binding; conditions: GST pull-down of purified His-LSD2, SDS-PAGE, Coomassie blue staining
Procedure, shortened: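 GST and GST-tagged wild-type or mutant NPAC proteins (linker-region and binding-site mutants) were used to pull down purified His-LSD2. His-LSD2 in input and bound fractions was resolved by SDS-PAGE and stained with Coomassie blue.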

LSD2 [8] = target: T1, LSD2; assay: longer H3K4me2 peptide; type: biochemical; conditions: H3K4me2 peptide (1–44) as substrate; Figure S6C
Procedure, shortened: as §1

DPHFHHFLLSQT [NP.WT]
cofactor activity stimulating LSD2 demethylation of nucleosomes and synthetic histone peptides (summary) (LSD2 [1]; independent of PWWP module, discussion): robust cofactor activity | cofactor activity for LSD2 with H3K4me2 peptide (residues 1–21) as substrate (LSD2 [2]): can stimulate LSD2-mediated demethylation of H3K4me2 peptides

DPHFHHFLLSQT (peptide, UniProt Q49A26 214-225, looked up) [wild-type NPAC dodecapeptide (residues 214–225)]
Kd [3]: 920 ± 80 nM

DPHAHHFLLSQT (peptide, UniProt Q49A26 214-225, looked up) [NPAC dodecapeptide (residues 214–225) F217A]
Kd [3]: 930 ± 70 nM

B1: NPAC linker region (amino acids 152–268), as crystallised with LSD2 (domain or fragment, UniProt Q49A26 152-268, looked up)
chain: SERGSKSPLKRAQEQSPRKRGRPPKDEKDLTIPESSTVKGMMAGPMAAFKWQPTASEPVKDADPHFHHFLLSQTEKPAVCYQAITKKLKICEEETGSTSIQAADSTAVNGSITPTDK
binding result [4]: binds

B2: NPAC: NPAC/GLYR1 (UniProtKB/Swiss-Prot ID: Q49A26), contains PWWP domain, AT-hook motif, and dehydrogenase domain (protein, UniProt Q49A26 1-553, looked up)
Cytokine-like nuclear factor …: MAAVSLRLGDLVWGKLGRYPPWPGKIVNPPKDLKKPRGKKCFFVKFFGTEDHAWIKVEQLKPYHAHKEEMIKINKGKRFQQAVDAVEEFLRRAKGKDQTSSHNSSDDKNRRNSSEERSRPNSGDEKRKLSLSEGKVKKNMGEGKKRVSSGSSERGSKSPLKRAQEQSPRKRGRPPKDEKDLTIPESSTVKGMMAGPMAAFKWQPTASEPVKDADPHFHHFLLSQTEKPAVCYQAITKKLKICEEETGSTSIQAADSTAVNGSITPTDKKIGFLGLGLMGSGIVSNLLKMGHTVTVWNRTAEKCDLFIQEGARLGRTPAEVVSTCDITFACVSDPKAAKDLVLGPSGVLQGIRPGKCYVDMSTVDADTVTELAQVIVSRGGRFLEAPVSGNQQLSNDGMLVILAAGDRGLYEDCSSCFQAMGKTSFFLGEVGNAAKMMLIVNMVQGSFMATIAEGLTLAQVTGQSQQTLLDILNQGQLASIFLDQKCQNILQGNFKPDFYLKYIQKDLRLAIALGDAVNHPTPMAAAANEVYKRAKALDQSDNDMSAVYRAYIH
modifications: His tag
stimulatory effect on nucleosome demethylation by LSD1 (LSD1): no stimulatory effect | cofactor activity with shorter H3K4me2 peptide (residues 1–15) (LSD2 [5]): did not detect NPAC cofactor activity | histone demethylase activity toward nucleosomes (nucleosomal H3K4me2): possesses no demethylase activity | change of H3K9me2 and other histone marks [6]: no detectable changes

B3: NP.d3: truncation protein containing the linker region, residues 152–252; GST-tagged (protein)
chain: SERGSKSPLKRAQEQSPRKRGRPPKDEKDLTIPESSTVKGMMAGPMAAFKWQPTASEPVKDADPHFHHFLLSQTEKPAVCYQAITKKLKICEEETGSTSIQ
modifications: left off: GST, end not stated, kept
LSD2 binding / interaction (LSD2 [7]): capable of directly interacting with LSD2 | LSD2 binding / interaction (LSD2 [7]; listed as linker region of NPAC): sufficient for LSD2 binding | cofactor activity for LSD2 with H3K4me2 peptide (residues 1–21) as substrate (LSD2 [2]): strong cofactor activity for LSD2

B4: NPAC F217A protein: full-length F217A NPAC protein (protein, UniProt Q49A26 1-553, looked up, variant F217A)
chain: B2 Cytokine-like nuclear factor … with F217A
modifications: full-length
stimulation of LSD2 demethylation of the longer H3K4me2 peptide (1–44) (LSD2 [8]): very weak or undetectable | cofactor activity of full-length NPAC protein, more NPAC and LSD2 proteins (LSD2 [1]; nucleosome demethylation, more NPAC and LSD2 proteins used, Figure S6E): residual stimulatory activity
